The chains are these.
B1: tRNA (parent)
chain: GUUCCGUUGGCGUAAUGGUAACGCGUCUCCCUCCUAAGGAGAAGACUGCGGGUUCGAGUCCCGUACGGAACG

In the RNAGym collection of RNA variant scans (doi:10.1126/science.aae0568) one finds yeast fitness data, which are given here for 37 variants.

Fewer inactive variants are shown than the library holds.

The variants in this data set derive from B1. Briefly: yeast fitness relative to wild type (ratio to wild type); higher = fitter; tRNA-Arg(CCU), competitive growth, 37 C, YPD. In outline: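 Genotype frequency changes were the basis for Darwinian fitness relative to wild type. The frequencies came from 100-nucleotide paired-end sequencing of gene amplicons from the start population and each end population of pooled yeast strains with tRNA-Arg(CCU) gene variants at the native locus. Competition ran in YPD at 37°C for 24 hours in six replicates, genotypes needed ≥ 100 starting reads, and estimates < 0.5 were set to 0.5.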
In the case of GCUCCGUUGGCGAAAUGAUAACGCGUCUCCCUCCUAAGGAGGAGACUGCGGGUUCGAGUCCCGUACGGAACG [U2C U13A G18A A42G], the yeast fitness was at most 0.5.

On to GCUCCGUUGGCGCGAUGGUAAGGCGACUCCCUCCUAAGGAGAAGACUGCGGGUUCGAGUCCCGUACGGAACG [U2C U13C A14G C22G U26A], for which the yeast fitness is at most 0.5.

In the case of GCUCCGUUGGCGCAAUGGUAACGCGUCUCCCUCCUAAGGAAAAGACUGCGGGUUCGAGUCCCGUACGGAACG [U2C U13C G41A], the yeast fitness was 0.602.

GCUCCGUUGGCGUAAAGGUAACGCGUCUCCCUCCUAAGGAGAAGACUGCGGGUUCGAGUCCCAUACGGAACG [U2C U16A G63A]: the yeast fitness is 0.705.

On to GCUCCGUUGGCGUAAUGGAAACGCGUCUCUCUCCUAACGAGAAGACUGCGGGUUCGAGUCCCGUACGGAACG [U2C U19A C30U G38C], for which the yeast fitness is 0.54.

As to GCUCCGUUGGCGUAAGGGUAACGCGUCUCCCUCCUAAGGAGAAGACUGCGGGUUCCAGUCCCGUACGGAACG [U2C U16G G56C], the yeast fitness is at most 0.5.

As for GCUCCGUCGGCGUAAUGGUAACGCGUCUCCCUCAUAAGGAGCAGACUGCGGGUUCGAGUCCCGUACGCAACG [U2C U8C C34A A42C G68C], the yeast fitness was at most 0.5.

Consider GCUCCGUUGGCGAAAUGGUAACGCGUCUCCCUCCUAAGGAGAAGACUGCGGGUCCGAGUCCCGUAUGGAACG [U2C U13A U54C C66U], for which the yeast fitness was at most 0.5.

GCUCCGUUGGCGCAAUGGUAAGGCGACUCCUUCCUAAGGAGCAGACUGCCGGUUCGAGUCCCGUACGGAACG [U2C U13C C22G U26A C31U A42C G50C]: the yeast fitness is at most 0.5.

Turning to GCUCCGUUGGCGUAAUGGUAACGCGUCACCCUCCUAAGGAGAAGACUGCGGGUUCAAGUCCCGUACGGAACG [U2C U28A G56A], the yeast fitness is at most 0.5.

For GCUCCGUUGGCGUAAUGGUAACGCGUCUCCCUCCAAAGGAGAAGACUGCGGGUUAGAGUCCCGUACGGAACG [U2C U35A C55A], the yeast fitness was at most 0.5.

GCUCCGUUGGCGUAAUGGUAACGCGUCUCCCCCCAAAGGAGAAGACUGCGGGUUCAAGUCCCGUACGGAACG [U2C U32C U35A G56A]: the yeast fitness is at most 0.5.

Turning to GCUCCGUUGGCGUAAGGGUAACGCGUCUCCCUCCUAAGGAGAAGACUGCGGGUUCGAGUCCCGUACGGAGCG [U2C U16G A70G], the yeast fitness is 1.06.

With GCUCCGUUGGCGUAAUGGUAACGCGACUCCCUCCUAAGGAGAAGACUGCGGGUUCGAGUCCCGUACGGAACG [U2C U26A], the yeast fitness was 0.918.

Consider GCUCCGUUGGCGUAAUGGGAACGCGUCUCCCUCCUAAGGAGAAGACUGCGGGUUCGAGUACCGUACGGAACG [U2C U19G C60A], for which the yeast fitness came to 0.528.

In the case of GCUCCGUUGGCGUAAUGGUAACGCGUCUCCCUCCAAAGGAGAAGACUGCGGGUUCAAGUCCCGUACGGAACG [U2C U35A G56A], the yeast fitness was 0.576.

With GCUCCGUUGGCGUAACGGUAACGCGUCUCCCUCCUGAGGAGAAGACUGCGGGUUUGAGUCCCGUACGGAACG [U2C U16C A36G C55U], the yeast fitness was at most 0.5.

Turning to GCUCCGUUGGCGUAAUGGUAACGCGUCUCCCACCUAAGGAGAAGACUGCGGGUUCGAGUCACGUGCGGAACG [U2C U32A C61A A65G], the yeast fitness was at most 0.5.

On to GCUCCGUUGGCGUAAGGGUAACGCGUCUCCCUCCUAAGGAGAAGACUGCGAGUUCGAGUCCCGUACGGAACG [U2C U16G G51A], for which the yeast fitness came out at 0.588.

As to GCUCCGUUGGCGUAAUGGUAACGCGCCUCCCUCCUGAGGAGAAGACUGCGGGUUCGAGUCCCGUACGGAACG [U2C U26C A36G], the yeast fitness was at most 0.5.

As to GCUCCGUUGGCGUAAUGGUAACGCGUCUCCCUCCUAAGGAGAAGACUGCGGGGUCGAGUCCCGUACGGAACG [U2C U53G], the yeast fitness amounted to 0.598.

As to GCUCCGUUGGCGUAAUGGUAACGCGUCUCCCACCUAAGGAGAAGAUUGCGGGUUCGAGUCCCGUACGGAACG [U2C U32A C46U], the yeast fitness stood at 0.603.

For the variant GCUCCGUUGGCGCAAUGGUAACGCGUCUCCCUCCUAAGGAGAACACUGCGGGUUCGAAUCCCGUACGGAACG [U2C U13C G44C G58A], the yeast fitness is 0.59.

Consider GCUCCGUUGGCGUAAUGGUAACGCGUCUCCCUCCCAAGGAGAAGACUGCGGGUUCGAGUCCCGUACGGCACG [U2C U35C A69C], for which the yeast fitness was at most 0.5.

Take GCUCCGUCGGCGUAAUGGUAACGCGUCUCCCUCCUAAGGAGAAAACUGCGGGCUCGAGUCCCGUACGGAUCG [U2C U8C G44A U53C A70U]: the yeast fitness is at most 0.5.

Consider GCUCCGUGGGUGUAAUGGUAACGUGUCUCCCUCCUAUGGAGAAGACUGCGGGUUCGAGUCCCGUAAGGAACG [U2C U8G C11U C24U A37U C66A], for which the yeast fitness is at most 0.5.

GCUCCGUCGGCGUAAUGGUAACGCGUCUCCCUCAUAAGGAGCAGACUGAGGGUUCGAGUCCCGUACGGAACG [U2C U8C C34A A42C C49A]: the yeast fitness was at most 0.5.

GCUCCGUUGGCGUAAAGGUAACGCGUCUCCCUCCUAAGGAGGAGACUGCGGGUUCGAGUCCCGUACGGAACG [U2C U16A A42G]: the yeast fitness is 0.649.

For the variant GCUCCGUGGGCGUGAUGGUAACGCGUCUCCCGCCAAAGGAGAAGACUGCGGGUUCGAGUCCCGUACGGAACG [U2C U8G A14G U32G U35A], the yeast fitness is at most 0.5.

As for GCUCCGUUGGCGUAAUGGCAACGCGUCUCCCUCCUAAGGAGAAGACUGCGGGUUCGCGUCCCGUACGGAACG [U2C U19C A57C], the yeast fitness was 0.642.

Turning to GCUCCGUUGGCGUAAUGGUAACGCGUCUCCCACCUAAGGAGAAGACUGCGGGUUCGAGUCCCGUCCGGAACG [U2C U32A A65C], the yeast fitness is at most 0.5.

In the case of GCUCCGUUGGCGUAAUGGCAACGCGUCUCCCUCCUAAGGAGAAGACUGCAGGUUCGAGUCCCGUACGGAACG [U2C U19C G50A], the yeast fitness worked out at 0.593.

As to GCUCCGUUGGCGUAAAGGUAACGCGUCUCCCUCCUAAGGAGAAGACUGCGGGUUCGAGUCCCGUACGGACCG [U2C U16A A70C], the yeast fitness was 0.676.

In the case of GCUCCGUUGGCGGAAUGGUAACGCGUCUCCCUCCUAAGGAGAAGACUGCGGGUUCGAGUCCCGUACUGAACG [U2C U13G G67U], the yeast fitness is at most 0.5.

Take GCUCCGUUGGCGUAAUGGUAACGCGCGACCCUCCUAAGGAGAUGACUGCGGGUUCGAGUCCCGUACGGAACG [U2C U26C C27G U28A A43U]: the yeast fitness was at most 0.5.

For GCUCCGUUGGCGCAAUGGUAAGGCGACUCCCUCCUAAGGAGAAGACUGCGGGUUCGAGUCCCGUACGGAACG [U2C U13C C22G U26A], the yeast fitness is at most 0.5.

GCUCCGUUGGCGUAAUGGUAACGCGUCACCCUCCUAAGGAGAAUACUGCGGGUUCGAGUCCCGUACGGAACG [U2C U28A G44U]: the yeast fitness is at most 0.5.
